Thrombin inh: thrombin (human) inhibition; AID 1046; alpha-thrombin, Boc-VPR-AMC fluorogenic substrate cleavage; hit rate 0.26% among 220,000; P00734; inhibition, % at 5 µM;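 active = inhibition at or above 40%; inactive = inhibition below 40%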
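Material: Human alpha-thrombin protein | Buffer or medium: pH 7.5 Tris-saline with Tween 20 | Reagent: Boc-VPR-AMC substrate, 15 µM final | Schedule: Reaction at ambient temperature | Detection: AMC fluorescence at 355 nm excitation and 460 nm emission | Evaluation: Percent inhibition scaled between no-compound controls and no-enzyme blanks | Controls: no-compound enzyme wells and no-enzyme blanks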
FXIa inh: inhibitors of human coagulation factor XIa | P03951 | purified FXIa, Boc-Glu-Ala-Arg-AMC fluorogenic substrate | inhibition, % at 5 µM | hit rate 0.14% among 220,000 | AID 798;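 active = inhibition of at least 40%; inactive = inhibition below 40%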;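 note: fluorescence of freed AMC excited at 355 nm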
FXIIa inh 1536: blocks human coagulation factor XIIa protease activity; P00748; purified FXIIa, Boc-QGR-AMC fluorogenic substrate, 2 h; inhibition, % at 5 µM; hit rate 0.3% among 220,000; AID 800; in the data active = inhibition above about 40%
Calpain2 inh: inhibitors of pig calpain II; hit rate 0.37% among 220,000; inhibition, % at 16 µM; AID 1236; purified calpain II, fluorogenic peptide substrate, 30 min;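 active = inhibition above about 50%, limit read from the data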
KLK5 inh: kallikrein 5 (human) inhibition; recombinant hK5, fluorogenic AMC substrate cleavage; inhibition, % at 5 µM; hit rate 0.59% among 210,000;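 active = inhibition of 40% or more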
Hits are given with their value; . = inactive. Compounds with a hit are over-represented: about 1.4% of the library has one in this group of screens.

SMILES	Thrombin inh	FXIa inh	FXIIa inh 1536	Calpain2 inh	KLK5 inh
O=C(Nc1ccc(F)cc1)C(c1ccccc1)N1CCN(S(=O)(=O)c2ccccc2)CC1 (centres undefined)	.	.	.	.	.
CCc1ccc(S(=O)(=O)ON2C(=O)c3ccccc3C2=O)cc1	60	.	.	.	.
O=C(COC(=O)c1ccc2ccccc2c1)Nc1ncc(C(F)(F)F)cc1Cl	.	.	.	.	.
Cc1ccc(S(=O)(=O)N2CCCCC2)cc1NC(=O)c1ccc2c(c1)OCO2	.	.	.	.	.
O=C1NC(NS(=O)(=O)c2ccc(Cl)cc2)(C(F)(F)F)C(=O)N1CCc1ccccc1 (centres undefined)	.	.	.	.	.
Cc1nc(C)c(C(=O)NCCC(c2ccccc2)c2ccccc2)o1	.	.	.	.	.
CCn1c(SCC(=O)NC(C)(C)C)nnc1-c1ccncc1	.	.	.	.	.
Fc1ccc(N2CCN(c3nnnn3-c3ccccc3)CC2)cc1	.	.	.	.	.
COc1ccc(S(=O)(=O)N(CCCN2CCCC2=O)Cc2cc3c(C)cc(C)cc3[nH]c2=O)cc1	.	.	.	.	133
O=C(COc1ccc(-c2ccccc2)cc1)N1CCN(C(=O)c2cccs2)CC1	.	.	.	.	.
C/C(=N\NC(=S)NC1CCCCC1)c1cccc(Br)c1	51	.	.	.	.
COc1ccc(CCNC(=O)CSc2nnc(-c3ccc(F)cc3)o2)cc1OC	.	.	.	.	130
CC(C)Cn1c(N)c(C(=O)CSc2ncnc3sc4c(c23)CCCC4)c(=O)n(C)c1=O	.	.	.	.	.
Cc1cc(C(=O)N2CCCC(C(=O)c3cccc(C(F)(F)F)c3)C2)nc(C)n1 (centres undefined)	.	.	.	.	.
CCN1C(=O)/C(=C\c2cn(-c3ccccc3)nc2-c2cccnc2)SC1=S	.	.	.	51	.
COCc1nc2ccccc2n1Cc1ccc(Br)cc1	.	.	.	57	.
Cc1c(C(=O)Nc2ccccc2C(=O)N2CCOCC2)cccc1[N+](=O)[O-]	.	.	.	.	.
O=C(CC(c1ccc(F)cc1)c1ccco1)N1CCOCC1 (centres undefined)	43	.	.	.	59
O=C(O)Cn1c(SCCOc2ccccc2)nc2ccccc21	.	.	.	.	42
Cc1ccc(CSCCNS(=O)(=O)c2ccccc2)cc1	.	.	.	.	.
Cc1cccc(CCNC(=O)C2CCC(=O)N2Cc2ccc(F)cc2)c1 (centres undefined)	.	.	.	.	.
COC(=O)c1sccc1NC(=O)/C=C/c1ccc(Cl)cc1Cl	.	.	.	.	.
COC(=O)c1[nH]c(C)c(/C(O)=C2\C(=O)C(=O)N(CCN(C)C)C2c2cccc(OC)c2OC)c1C (centres undefined)	.	.	43.9	.	56.1
O=C1c2cccc3cccc(c23)C(=O)N1c1ccccn1	.	.	.	.	47
O=C1c2cccc3cccc(c23)C(=O)N1OS(=O)(=O)c1ccc(Cl)cc1	.	.	.	.	.
SMILES	Thrombin inh	FXIa inh	FXIIa inh 1536	Calpain2 inh	KLK5 inh
O=C(Nc1ccc(F)cc1)Nc1cc(OCC(F)(F)F)cc(OCC(F)(F)F)c1	.	.	55	.	.
O=c1c2c3c(sc2n(CCN2CCCCC2)c(=O)n1Cc1ccco1)CCCCC3	.	.	.	.	44.5
CCOC(=O)C(C)Sc1nc2c([nH]c3ccccc32)c(=O)n1C (centres undefined)	.	.	.	.	.
C=C(C)CNC(=S)N/N=C/c1c(F)cccc1F	.	.	.	57	.
CCOC(=O)C1(CCc2ccccc2)CCN(C(=O)CCn2cncn2)CC1	.	.	.	.	.
Fc1ccc(Nc2ccc3ccccc3n2)c(F)c1	.	104	.	.	47
COc1cc(C(=O)NNC(=S)NCc2ccco2)cc(OC)c1OC	.	.	.	.	.
CCN(CC)P(=O)(Nc1ccccc1Br)c1ccc(N(C)C)cc1NC(=O)c1ccco1 (centres undefined)	.	.	.	.	.
O=S1(=O)C=C(SCc2ccc(Cl)c(Cl)c2)Nc2ccccc21	.	.	.	53	.
Cc1c(/C(O)=C2/C(=O)C(=O)N(CCN3CCOCC3)C2c2cccs2)cnn1-c1ccccc1 (centres undefined)	.	.	105	.	.
Cc1noc(C)c1CSc1nc2ccccc2c(=O)n1-c1ccc(F)cc1F	.	.	42.9	76.7	.
O=C(COC(=O)CC12CC3CC(CC(C3)C1)C2)Nc1cccnc1Cl	.	.	.	59	.
NC(=O)c1ccsc1NC(=O)c1nc(-c2ccccc2)n(-c2ccccc2)n1	44	.	.	.	.
O=Cc1ccc(OCC(=O)Nc2ccccc2C(F)(F)F)cc1	.	.	63.8	.	.
O=C1c2cccc3cccc(c23)C(=O)N1CCN1CCN(C(=S)Nc2ccccc2)CC1	.	.	.	.	.
Cc1ccc(OCC(=O)N2CCCCC2)c(Br)c1	.	.	.	.	48.4
